From PubChem
The list is not random: actives were taken first. Their share in the collection is about 1.8%.
Fam108B inh: mouse Fam108B serine hydrolase inhibitors, primary screen, counter-screen for RBBP9 inhibitor project, biochemical, fluorescence polarization | actives 0.33% (n = 300,000) | recombinant Fam108B, FP-Rh probe fluorescence polarization | inhibition, % at 9.51 µM;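 active = inhibition above the screen mean inhibition plus 3 SD, computed separately per campaign, cut at about 18% in these data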;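 also: inhibitors lower polarization as less probe binds the enzyme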
PME-1 primary: PME-1 inhibitors via competitive probe labeling, primary screen, biochemical, fluorescence polarization, FP-Rh probe, HTS; Protein phosphatase methylesterase 1 (Homo sapiens), Q9Y570; recombinant PME-1; inhibition, % at 5.9 µM; actives 0.53% (n = 320,000); AID 2130, 2009;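 active = inhibition above the campaign mean of all compounds plus 3 SD, cut at about 26% in these data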;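 also: competitive labeling of PME-1 active site by serine hydrolase directed probe; 0% = PME-1 with DMSO and 100% = wells lacking PME-1 enzyme; inhibitors block probe labeling so polarization falls and inhibition rises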
Target sequence (Q9Y570 whole entry, looked up): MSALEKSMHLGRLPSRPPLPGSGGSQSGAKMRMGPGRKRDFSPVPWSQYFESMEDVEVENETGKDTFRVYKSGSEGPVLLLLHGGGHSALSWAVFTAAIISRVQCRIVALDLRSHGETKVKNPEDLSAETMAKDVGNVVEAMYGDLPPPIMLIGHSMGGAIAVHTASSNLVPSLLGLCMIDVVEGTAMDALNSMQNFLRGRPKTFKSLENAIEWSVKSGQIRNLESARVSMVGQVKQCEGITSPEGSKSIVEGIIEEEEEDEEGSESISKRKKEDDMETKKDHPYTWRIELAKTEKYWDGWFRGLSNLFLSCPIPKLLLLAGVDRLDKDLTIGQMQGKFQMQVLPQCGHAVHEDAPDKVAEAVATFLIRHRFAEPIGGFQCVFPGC
SIAE primary: human SIAE inhibitors, primary screen, biochemical, fluorescence polarization, FP-Rh probe, 1536-well HTS. Sialate O-acetylesterase (Homo sapiens), Q9HAT2. SIAE FP-Rh probe binding. inhibition, % at 9.66 µM. actives 0.69% (n = 370,000). AID 1053197, 2014;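 active = inhibition above a cutoff: mean of compounds within the control limits plus 3 SD of those, cut at about 17% in these data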;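 also: 0% = plate median of compound wells and 100% = probe without SIAE protein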
HTRA1 inhibitor: HTRA1 serine protease inhibitors, primary screen, biochemical, fluorescence polarization, HTS. AID 504803, 2011. Q92743. recombinant HTRA1, FP-rhodamine activity-based probe. inhibition, % at 5.96 µM. actives 0.5% (n = 340,000); in the data active = inhibition above about 36%;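 also: 0% = enzyme with DMSO and 100% = wells lacking enzyme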
ABHD4 inh: ABHD4 inhibitors, primary screen, biochemical, fluorescence polarization, mouse. (Lyso)-N-acylphosphatidylethanolamine lipase (Mus musculus), Q8VD66. purified mABHD4, FP-Rh probe fluorescence polarization. inhibition, % at 8.92 µM. actives 0.54% (n = 370,000);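 active = inhibition exceeding the mean over every tested compound plus 3 SD, cut at about 30% in these data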;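 also: 0% = plate median of compound wells and 100% = S159A mutant with DMSO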
Target sequence (Q8VD66 whole entry, looked up): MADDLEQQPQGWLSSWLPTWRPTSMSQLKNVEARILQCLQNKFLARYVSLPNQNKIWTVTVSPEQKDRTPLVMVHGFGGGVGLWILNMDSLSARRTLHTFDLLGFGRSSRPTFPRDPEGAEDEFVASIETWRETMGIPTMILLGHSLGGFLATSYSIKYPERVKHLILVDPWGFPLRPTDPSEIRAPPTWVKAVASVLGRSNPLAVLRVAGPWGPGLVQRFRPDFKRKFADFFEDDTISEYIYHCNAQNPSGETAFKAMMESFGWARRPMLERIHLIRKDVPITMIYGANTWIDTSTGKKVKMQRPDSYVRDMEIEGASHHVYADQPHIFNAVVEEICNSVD
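System: mouse ABHD4 enzyme, wild type / Medium: HEPES pH 7.0, NaCl, Pluronic buffer / Reagent: FP-Rh activity-based fluorescent probe / Control set: S159A mutant high control, sample median low control / Detection: fluorescence polarization with parallel and perpendicular emission, 525/598 nm / Schedule: 45 min + 60 min at 25 °C / Compound dosing: 8.92 µM, single dose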
TCR CD3 inh: inhibitors of human TCR-CD3 interaction, primary screen, biochemical, fluorescence, TAMRA-labeled TCR probe; actives 0.37% (n = 360,000); inhibition, % at 9.4 µM; T-cell receptor (TCR); AID 651800, 2012;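 also: recombinant mutant TCR 2C K166C tagged with TAMRA read by polarization; 0% = receptor in buffer alone and 100% = receptor with positive control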
BSA TAMRA ctr: compounds interfering with TAMRA-BSA probe, counter-screen for TCR-CD3 interaction inhibitor project, biochemical, fluorescence, TAMRA-labeled BSA; shares compounds with TCR CD3 inh; TAMRA-labeled BSA probe fluorescence counterscreen; inhibition, % at 9.4 µM; actives 10% (n = 1,200); AID 652035, 2013; in the data active = inhibition above about 23%;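 also: 0% = buffer low control and 100% = reference high control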
TCR-CD3 conf: TCR-CD3 interaction inhibitors, retest, confirmation, biochemical, fluorescence, TAMRA-labeled TCR probe; inhibition, % at 9.4 µM; AID 652036, 2013; TAMRA-labeled TCR probe fluorescence binding assay; shares compounds with TCR CD3 inh; actives 48% (n = 1,200)
Numbers without * were called inactive; nt = no result shown; ! = not active in a repeat. Rule as the data show it, unless noted: active = inhibition above about 19%; inactive = the rest.

SMILES | Fam108B inh | PME-1 primary | SIAE primary | HTRA1 inhibitor | ABHD4 inh | TCR CD3 inh | BSA TAMRA ctr | TCR-CD3 conf
O=C(COC(=O)c1ccc([N+](=O)[O-])s1)Nc1ccc(F)cc1 | nt | 8 | -2 | 27 | 0 | 1 | nt | nt
CCc1cc(Cl)c(OC)c(C(=O)NC[C@@H]2CCCN2CC)c1O | 5 | -6 | 4 | -3 | 9 | 29*! | 0 | 1
CCOc1ccccc1NC(=O)C(OC(=O)c1ccc(NC(=O)CC#N)cc1)c1ccccc1 (configuration not stated) | -29 | -54 | -87 | -102 | -48 | 20* | -3 | 4
C#CCCCN([C@H](C(=O)OC)C(C)C)S(=O)(=O)c1ccc(F)cc1Br | nt | nt | 1 | nt | -7 | nt | nt | nt
COc1ccc(C(=O)NNC(=S)NC(=O)/C=C/c2cccs2)cc1 | 4 | 4 | -5 | -1 | 2 | 25* | -1 | 12
O=C(NC1CCN(S(=O)(=O)c2ccccc2)CC1)c1ccccc1 | 2 | 4 | 0 | 3 | -1 | 6 | nt | nt
CN(C)c1ccc(N=Nc2ccc(S(N)(=O)=O)cc2)cc1 | 0 | 3 | -5 | 0 | -11 | -3 | nt | nt
COC(=O)[C@]12C[C@H](CC(=O)N3CCN(C(=O)C4CC4)CC3)C(=O)N(Cc3cccc4ccccc34)C1=C[C@H](C(C)(C)C)O[C@@H]2C | nt | nt | 3 | nt | -3 | nt | nt | nt
CCCCCC(=O)NC1CCCCN(Cc2cccc(Cl)c2)C1=O (configuration not stated) | nt | nt | 6 | nt | 3 | nt | nt | nt
COC(=O)COc1ccc(C(C2C(=O)CC(C)(C)CC2=O)C2C(=O)CC(C)(C)CC2=O)cc1 | 6 | -2 | -1 | 2 | 0 | 20* | 1 | 3
C=CC1=CCN(S(=O)C(C)(C)C)[C@H]1CCO (some centres not stated) | nt | nt | 2 | 4 | -6 | 6 | nt | nt
Cc1cnc(CN(C)C(=O)c2ccc3oc(Cc4ccccc4)nc3c2)[nH]1 | -2 | -5 | 2 | 2 | -2 | 8 | nt | nt
Nc1[nH]n(-c2ccccc2)c(=O)c1N=Nc1ccc(F)cc1 | nt | nt | 11 | nt | 27 | nt | nt | nt
CC(C)CN1C(=O)C[C@]2(C(=O)N(C)c3ccc(NS(=O)(=O)C4CC4)cc32)C1c1ccccc1 (some centres not stated) | nt | nt | -16 | nt | 0 | nt | nt | nt
O=C(OCC(=O)N1CCc2ccccc21)c1c2c(nc3ccccc13)CCCC2 | -3 | 2 | -9 | -48 | -4 | 44* | 1 | 4
O=C(O)CCN1C(=O)/C(=C/c2ccc(F)cc2F)SC1=S | nt | nt | -4 | nt | 6 | nt | nt | nt
O=C(Cc1ccccc1)N/N=C/c1cc(Br)cc(Br)c1O | 5 | 4 | 14 | 20 | 7 | 23* | -7 | 25*
O=C(NNC(=O)c1cc2ccccc2cc1O)NC1CCCCC1 | nt | nt | 7 | 28 | 13 | 22* | -11 | 18
Nc1c(N(Cc2ccccc2)C(=O)COc2ccc(F)cc2Cl)c(=O)[nH]c(=O)n1Cc1ccccc1 | nt | nt | -4 | 12 | -6 | 21* | -9 | 21*
CCOc1ccc(Br)cc1S(=O)(=O)Nc1ccc(C(=O)OCC(=O)Nc2ccc(C#N)cc2)cc1 | 11 | 1 | -12 | -64 | -16 | 33* | 26* | 34*
N#CCC(=O)Nc1ccc(C(=O)OCC(=O)Nc2cc(-c3ccccc3)nn2-c2ccccc2)cc1 | nt | nt | -34 | -65 | -12 | 52* | 14 | 21*
CC(C)Cn1c(N)c(C(=O)NCC2CCCO2)c2nc3ccccc3nc21 (configuration not stated) | -6 | 22 | 3 | 19 | 3 | 2 | nt | nt
O=C(CC1SC(=O)NC1=O)Oc1ccc(/C=N/NC(=O)c2ccccc2O)cc1 (configuration not stated) | -1 | 3 | 9 | 10 | 6 | 32* | -15 | 11
O=C(Nc1ccc(S(=O)(=O)Nc2nccs2)cc1)c1nn(-c2ccccc2)ccc1=O | 4 | 1 | 0 | 7 | 5 | 20* | -13 | 22*
Cc1ccc(NC(=O)C(C)OC(=O)c2ccc(NC(=O)CC#N)cc2)cc1S(=O)(=O)N1CCOCC1 (configuration not stated) | -18 | -42 | -92 | -40 | -64 | 27* | -3 | 4
SMILES | Fam108B inh | PME-1 primary | SIAE primary | HTRA1 inhibitor | ABHD4 inh | TCR CD3 inh | BSA TAMRA ctr | TCR-CD3 conf
Cc1ccc(OCC(=O)Nc2oc(-c3ccccc3)c(-c3ccccc3)c2C#N)cc1 | -9 | -15 | -16 | -31 | -12 | 4 | nt | nt
Cn1cccc1CC(=O)N/N=C/C=C/c1ccco1 | 1 | -2 | 4 | 8 | 6 | 20* | -11 | 10
C/C(=N\NC(=O)CSc1nc2ccccc2o1)c1ccc(O)cc1 | -1 | -1 | 5 | 32 | -2 | 12 | nt | nt
COCCCNC(=O)CC(C)c1ccccc1 (configuration not stated) | -4 | -4 | -1 | -4 | 2 | 110* | 3 | 6
COc1ccc(N2CCN(C(c3cccs3)C(C)NC(=O)C(=O)N3CCCC3)CC2)cc1 (configuration not stated) | 4 | -13 | 9 | 3 | 6 | 20* | 1 | 1
CC(=O)O[C@@H]1C[C@@]2(C)[C@@H](CC[C@H]2[C@@H](C)/C=C\CC(C)C)C2=C[C@@H](O)[C@@]3(O)C[C@@H](O)[C@H](O)C[C@]3(CO)[C@]21O | nt | nt | -3 | nt | -2 | 2 | nt | nt
CCc1ccc(CN2CCC(C(=O)Nc3ccc(-n4nc(C)cc4C)cc3)CC2)o1 | 1 | 2 | 3 | 5 | -4 | -1 | nt | nt
Cc1cccc(-n2c(O)c(/C=N/NC(=O)c3ccccc3Cl)c3ccccc3c2=O)n1 | -2 | -2 | 5 | 24 | 0 | 28* | -3 | 37*
Cn1c(SCC(=O)c2ccc(O)c(O)c2)nnc1-c1cccs1 | -4 | -1 | 10 | 18 | 24 | 23* | -12 | 17
O=C1S/C(=C\C=C\c2ccco2)C(=O)N1c1ccc(O)cc1 | 5 | -3 | 1 | -3 | 17 | 5 | nt | nt
CO[C@H]([C@H](C)/C=C/N(C)C=O)[C@@H](C)C(=O)CC[C@H](C)[C@H](O)[C@H](C)[C@H]1OC(=O)/C=C/C(C)=C/C[C@H](O)C[C@@H]2C=CC[C@@H](C[C@H](OC)[C@@]3(CO3)[C@@H](OC)C[C@@H](OC)[C@@H]1C)O2 | nt | nt | 3 | nt | 5 | nt | nt | nt
COc1ccccc1CNc1nc(NC(C)C)nc2ccsc12 | nt | nt | 7 | nt | 9 | 8 | nt | nt
O=C(NNC(=O)c1ccccc1OCc1ccc(F)cc1)c1ccccc1O | nt | nt | 4 | 25 | 5 | 25* | -18 | 23*
O=C(NNC(=S)NC(=O)c1cccs1)c1ccc(O)cc1 | nt | nt | -2 | 7 | 2 | 26* | -7 | 23*
O=S1(=O)CC(N2CCCC2)CN1 (configuration not stated) | nt | nt | 3 | nt | 2 | nt | nt | nt
